Data reported in ChEMBL document CHEMBL1155288, “Novel 1,2,3-thiadiazole derivatives as HIV-1 NNRTIs with improved potency: Synthesis and preliminary SAR studies” (Bioorg Med Chem, 2009).

Columns and labels:
[1] = Selectivity index, ratio of CC50 for human MT4 cells to EC50 for HIV1 3B; type: toxicity, cell-based; conditions: read-out: Ratio CC50/EC50
In short: (§1)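 Ratio CC50/EC50. CC50 comes from mock-infected MT-4 cells and EC50 from HIV-1 IIIB- or HIV-2 ROD-infected MT-4 cells, both from the same 5-day MTT plates.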

[2] = test system: Human immunodeficiency virus 1; assay: Antiviral activity against HIV1 3B infected in human MT4 cells after 5 days by MTT assay; type: functional, organism-based; conditions: Human immunodeficiency virus 1, 3B, MT4, 120 h
In short: (§2)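 MT-4 cells (6 × 10^5 cells/mL) infected with HIV-1 IIIB or HIV-2 ROD at 100–300 CCID50. Serial fivefold compound dilutions were tested in triplicate wells. Viability was read by MTT reduction at 540 and 690 nm on day 5, using the median OD of three wells. EC50 is the concentration giving 50% protection from viral cytopathic effect.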

[3] = Cytotoxicity against human MT4 cells after 5 days by MTT assay; type: cell-based
In short: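 Mock-infected MT-4 cells (6 × 10^5 cells/mL) received serial fivefold compound dilutions in triplicate wells, run in parallel with the infected series. After 5 days, viability was measured by MTT formazan absorbance at 540 and 690 nm, using the median OD of three wells. CC50 is the concentration reducing OD540 of the mock-infected control by 50%.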

[4] = test system: Human immunodeficiency virus 2; assay: Antiviral activity against HIV2 ROD infected in human MT4 cells after 5 days by MTT assay; type: functional, organism-based; conditions: Human immunodeficiency virus 2, ISOLATE ROD, MT4, 120 h; in short: as §2
[5] = Selectivity index, ratio of CC50 for human MT4 cells to EC50 for HIV2 ROD; type: toxicity, cell-based; conditions: read-out: Ratio CC50/EC50; in short: as §1

SMILES	selectivity ratio [1]	EC50 [2]	CC50 at 120 h [3]	EC50 [4]	selectivity ratio [5]
O=C(CSc1snnc1-c1ccc(Br)cc1Br)Nc1ccccc1	47	0.54 µM	24.8 µM	> 24.8 µM	< 1
Cc1ccc(NC(=O)CSc2snnc2-c2ccc(Br)cc2Br)c(Br)c1	> 958	0.22 µM	> 216 µM	> 216 µM	≥ 1
Cc1cccc(NC(=O)CSc2snnc2-c2ccc(Br)cc2Br)c1C	166	1.44 µM	241 µM	> 241 µM	< 1
O=C(CSc1snnc1-c1ccc(Br)cc1Br)Nc1ccccc1F	> 195	0.14 µM	≥ 27.8 µM	> 27.8 µM	< 1
CC(=O)c1ccc(NC(=O)CSc2snnc2-c2ccc(Br)cc2Br)c(Br)c1	> 3550	0.058 µM	> 206 µM	> 206 µM	≥ 1
Cc1ccc(NC(=O)CSc2snnc2-c2ccc(Br)cc2Br)c([N+](=O)[O-])c1	> 2930	0.079 µM	> 230 µM	> 230 µM	≥ 1
Cc1cccc(C)c1NC(=O)CSc1snnc1-c1ccc(Br)cc1Br	< 1	> 199 µM	≥ 199 µM	> 199 µM	< 1
O=C(CSc1snnc1-c1ccc(Br)cc1Br)Nc1ccccc1Cl	> 2900	0.083 µM	> 241 µM	≥ 221 µM	> 1
O=C(CSc1snnc1-c1ccc(Br)cc1Br)Nc1ccccn1	36	1.17 µM	42.4 µM	> 42.4 µM	< 1
O=C(CSc1snnc1-c1ccc(Br)cc1Br)Nc1cccnc1Cl	> 6460	0.0364 µM	> 240 µM	> 240 µM	≥ 1
O=C(CSc1snnc1-c1ccc(Br)cc1Br)Nc1ccccc1Br	> 1790	0.12 µM	> 222 µM	172 µM	> 1
Cc1ccc(NC(=O)CSc2snnc2-c2ccc(Br)cc2Br)cc1	16	1.52 µM	24 µM	> 24 µM	< 1
O=C(CSc1snnc1-c1ccc(Br)cc1Br)Nc1ccc(Cl)cc1	11	2.19 µM	23.3 µM	> 23.3 µM	< 1
Cc1ccccc1NC(=O)CSc1snnc1-c1ccc(Br)cc1Br	381	0.52 µM	202 µM	> 202 µM	< 1
Cc1ccc2sc(NC(=O)CSc3snnc3-c3ccc(Br)cc3Br)nc2c1	< 1	> 23.6 µM	23.6 µM	> 23.6 µM	< 1
COC(=O)c1ccsc1NC(=O)CSc1snnc1-c1ccc(Br)cc1Br	> 57	4.01 µM	> 228 µM	> 228 µM	≥ 1
O=C(CSc1snnc1-c1ccc(Br)cc1Br)Nc1ccccc1[N+](=O)[O-]	> 5840	0.04 µM	> 236 µM	> 236 µM	≥ 1
O=C(CSc1snnc1-c1ccc(Br)cc1Br)Nc1nccs1	19	4.53 µM	87.8 µM	> 87.8 µM	< 1
